Data taken from ChEMBL document CHEMBL1667836, “Synthesis of egonol derivatives and their antimicrobial activities” (2011).
Values after ≈ are worked out from the molar mass of the structure shown. Active and inactive are the calls of the source. The rule behind the calls is not given here.

Tests used:
Type in all cases: functional
Escherichia coli = assay: Antimicrobial activity against Escherichia coli ATCC 8739 by MHB method
Procedure, shortened: (§1)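 Broth-based MIC assay in Mueller Hinton broth. Test compounds were supplied from stock solutions in DMSO. The read-out was the minimum inhibitory concentration determined for each compound against each strain.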

Staphylococcus aureus = assay: Antimicrobial activity against Staphylococcus aureus ATCC 29213 by MHB method; procedure, shortened: as §1
Bacillus subtilis = assay: Antimicrobial activity against Bacillus subtilis ATCC 6633 by MHB method; procedure, shortened: as §1
Candida albicans = assay: Antimicrobial activity against Candida albicans ATCC 10231 by MHB method; procedure, shortened: as §1

| MIC (Escherichia coli) | MIC (Staphylococcus aureus) | MIC (Bacillus subtilis) | MIC (Candida albicans) | SMILES |
| --- | --- | --- | --- | --- |
| inactive | inactive | 400 µg/mL (≈ 1050 µM) | 25 µg/mL (≈ 65.6 µM) | COc1cc(CC/C=N/NC(N)=O)cc2cc(-c3ccc4c(c3)OCO4)oc12 |
| 400 µg/mL (≈ 984 µM) | 400 µg/mL (≈ 984 µM) | 400 µg/mL (≈ 984 µM) | 50 µg/mL (≈ 123 µM) | COc1cc(CCCOS(=O)(=O)O)cc2cc(-c3ccc4c(c3)OCO4)oc12 |
| inactive | inactive | inactive | 200 µg/mL (≈ 549 µM) | COc1cc(CC/C=C/C(C)=O)cc2cc(-c3ccc4c(c3)OCO4)oc12 |
| inactive | inactive | inactive | 200 µg/mL | COc1cc(CCCOC(C)=O)cc2cc(-c3ccc4c(c3)OCO4)oc12 [EGONOL ACETATE] |
| inactive | inactive | inactive | 800 µg/mL (≈ 2360 µM) | COc1cc(CC/C=N/O)cc2cc(-c3ccc4c(c3)OCO4)oc12 |
| inactive | inactive | inactive | 100 µg/mL (≈ 248 µM) | COc1cc(CCCOC(=O)CCl)cc2cc(-c3ccc4c(c3)OCO4)oc12 |
| 800 µg/mL (≈ 2450 µM) | 800 µg/mL (≈ 2450 µM) | 800 µg/mL (≈ 2450 µM) | 25 µg/mL (≈ 76.6 µM) | COc1cc(CCCO)cc2cc(-c3ccc4c(c3)OCO4)oc12 [EGONOL] |
| inactive | 200 µg/mL (≈ 588 µM) | 800 µg/mL (≈ 2350 µM) | 50 µg/mL (≈ 147 µM) | COc1cc(CCC(=O)O)cc2cc(-c3ccc4c(c3)OCO4)oc12 [EGONOIC ACID] |

Second part, the compound before the results:

| SMILES | MIC (Escherichia coli) | MIC (Staphylococcus aureus) | MIC (Bacillus subtilis) | MIC (Candida albicans) |
| --- | --- | --- | --- | --- |
| COc1ccc(-c2cc3cc(CCCOC(=O)CCl)cc(OC)c3o2)cc1OC | inactive | 400 µg/mL (≈ 955 µM) | 400 µg/mL (≈ 955 µM) | 200 µg/mL (≈ 477 µM) |
| COc1cc(CC/C=N/OC(=O)c2ccccc2)cc2cc(-c3ccc4c(c3)OCO4)oc12 | inactive | inactive | 400 µg/mL (≈ 902 µM) | 100 µg/mL (≈ 226 µM) |
| COc1cc(CC/C=N/NC(N)=S)cc2cc(-c3ccc4c(c3)OCO4)oc12 | inactive | inactive | 400 µg/mL (≈ 1010 µM) | 200 µg/mL (≈ 503 µM) |
| COc1cc(CCCN2CCOCC2)cc2cc(-c3ccc4c(c3)OCO4)oc12 | inactive | 200 µg/mL (≈ 506 µM) | inactive | 25 µg/mL (≈ 63.2 µM) |
| COc1c([N+](=O)[O-])c(CCCO)cc2c([N+](=O)[O-])c(-c3ccc4c(c3)OCO4)oc12 | 400 µg/mL (≈ 961 µM) | 800 µg/mL (≈ 1920 µM) | 400 µg/mL (≈ 961 µM) | 400 µg/mL (≈ 961 µM) |
| COc1cc(CCCO)cc2c(N)c(-c3ccc4c(c3)OCO4)oc12 | inactive | inactive | inactive | 800 µg/mL (≈ 2340 µM) |
| COc1cc(CCCCl)cc2c([N+](=O)[O-])c(-c3ccc4c(c3)OCO4)oc12 | 800 µg/mL (≈ 2050 µM) | inactive | inactive | 25 µg/mL (≈ 64.1 µM) |
| COc1cc(CC/C=C(\C=O)Cc2cc(OC)c3oc(-c4ccc5c(c4)OCO5)cc3c2)cc2cc(-c3ccc4c(c3)OCO4)oc12 | inactive | 25 µg/mL (≈ 39.6 µM) | inactive | 25 µg/mL (≈ 39.6 µM) |
| COc1cc(CCCOC(=O)CN2CCOCC2)cc2cc(-c3ccc4c(c3)OCO4)oc12 | 800 µg/mL (≈ 1760 µM) | inactive | inactive | inactive |
| CCN(CC)CCCc1cc(OC)c2oc(-c3ccc4c(c3)OCO4)cc2c1 | inactive | inactive | inactive | 200 µg/mL (≈ 524 µM) |
| COc1cc(CC/C=N/OC(=O)CCl)cc2cc(-c3ccc4c(c3)OCO4)oc12 | 800 µg/mL (≈ 1920 µM) | inactive | inactive | 25 µg/mL (≈ 60.1 µM) |
